Measurements published in ChEMBL document CHEMBL4400565, “Discovery of Irreversible p97 Inhibitors” (J Med Chem, 2019).
Calls of active or inactive are those of the source. The rule behind the calls is not given here. Where a SMILES comes first, the peptide text is derived from it. [ ]: non-standard residue; d: D form. The star is where a group is joined. Nva = CCC[C@H](N)C(=O)O; Cbz = O=C(OCc1ccccc1)*

Columns and labels:
[1] = target: T1, Transitional endoplasmic reticulum ATPase (Homo sapiens, UniProt P55072); assay: Inhibition of p97 ATPase activity in human HEK293T cells based Ubv-GFP cells assessed as increase Ub-v-GFP accumulation at 2 uM after 4 hrs by Western blot analysis; format: cell-based
Procedure, shortened: (§1)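 Ub-v-GFP reporter cells (HEK293T-based, 3 × 10⁵) seeded on poly-D-lysine-coated wells and grown overnight. Inhibitor added at 2 μM and kept 4 h at 37 °C (scheme A), or removed after 1 h, cells washed once with PBS, then 3 h in drug-free medium (scheme B). Whole-cell Laemmli extracts immunoblotted for Ub-v-GFP, with anti-p97 as loading control.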
Target sequence in this assay (P55072 2-806 limits assumed): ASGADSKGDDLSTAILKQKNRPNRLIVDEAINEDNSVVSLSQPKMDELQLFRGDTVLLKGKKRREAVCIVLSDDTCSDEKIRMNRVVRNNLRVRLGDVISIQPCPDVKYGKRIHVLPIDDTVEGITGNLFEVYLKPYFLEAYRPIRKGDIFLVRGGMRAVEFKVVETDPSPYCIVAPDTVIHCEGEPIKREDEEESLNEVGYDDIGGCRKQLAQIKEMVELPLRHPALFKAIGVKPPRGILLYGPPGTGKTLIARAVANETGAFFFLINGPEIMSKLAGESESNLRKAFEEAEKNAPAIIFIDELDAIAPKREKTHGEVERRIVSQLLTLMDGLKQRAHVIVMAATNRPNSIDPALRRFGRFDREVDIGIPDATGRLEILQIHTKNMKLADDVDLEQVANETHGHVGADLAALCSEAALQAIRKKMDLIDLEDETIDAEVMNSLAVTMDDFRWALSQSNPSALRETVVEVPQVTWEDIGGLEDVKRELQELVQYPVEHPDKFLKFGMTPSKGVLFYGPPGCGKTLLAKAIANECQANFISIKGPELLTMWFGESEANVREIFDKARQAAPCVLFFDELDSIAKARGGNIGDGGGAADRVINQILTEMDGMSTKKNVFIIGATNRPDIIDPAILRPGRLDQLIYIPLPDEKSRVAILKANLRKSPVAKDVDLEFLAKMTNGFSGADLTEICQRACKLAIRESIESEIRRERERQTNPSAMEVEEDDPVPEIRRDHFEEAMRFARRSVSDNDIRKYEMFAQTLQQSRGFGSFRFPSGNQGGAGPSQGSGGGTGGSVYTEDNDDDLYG

[2] = test system: MIA PaCa-2; assay: Antiproliferative activity against human MIAPaCa2 cells; format: functional, cell-based
[3] = target: T1, Transitional endoplasmic reticulum ATPase; assay: Inhibition of His-tagged p97 (unknown origin) in presence of ATP and PNP by UV-transparent microplate assay; settings: read-out: Ki(app)
Target sequence in this assay (P55072 whole entry): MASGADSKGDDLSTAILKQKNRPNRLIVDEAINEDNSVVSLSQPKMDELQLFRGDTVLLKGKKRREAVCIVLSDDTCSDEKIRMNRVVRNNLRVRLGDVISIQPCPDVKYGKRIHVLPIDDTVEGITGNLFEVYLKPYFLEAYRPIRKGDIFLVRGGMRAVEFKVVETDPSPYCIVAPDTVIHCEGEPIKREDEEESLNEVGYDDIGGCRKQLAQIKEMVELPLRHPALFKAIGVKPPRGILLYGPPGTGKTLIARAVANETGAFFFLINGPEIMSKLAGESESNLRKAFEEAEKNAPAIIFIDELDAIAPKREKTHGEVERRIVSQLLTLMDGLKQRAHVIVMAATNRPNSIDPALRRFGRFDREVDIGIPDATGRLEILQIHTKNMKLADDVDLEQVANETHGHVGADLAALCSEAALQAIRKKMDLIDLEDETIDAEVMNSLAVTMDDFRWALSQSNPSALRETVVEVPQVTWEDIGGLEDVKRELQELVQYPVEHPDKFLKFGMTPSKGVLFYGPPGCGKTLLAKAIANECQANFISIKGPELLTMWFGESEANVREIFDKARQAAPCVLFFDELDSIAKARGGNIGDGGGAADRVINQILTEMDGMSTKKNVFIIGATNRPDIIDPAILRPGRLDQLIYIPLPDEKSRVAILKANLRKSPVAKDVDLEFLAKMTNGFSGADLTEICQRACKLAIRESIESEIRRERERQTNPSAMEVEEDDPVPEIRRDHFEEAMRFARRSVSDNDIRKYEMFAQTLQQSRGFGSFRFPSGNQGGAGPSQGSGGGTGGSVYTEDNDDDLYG

[4] = target: T1, Transitional endoplasmic reticulum ATPase; assay: Irreversible inhibition of p97 ATPase activity in human HEK293T cells based Ubv-GFP cells assessed as increase Ub-v-GFP accumulation at 2 uM incubated for 4 hrs by Western blot analysis; format: cell-based; procedure, shortened: as §1
Target sequence in this assay (P55072 2-806 limits assumed): as the sequence (P55072 2-806 limits assumed) above

[5] = GSH reactivity in PBS buffer assessed as GSH adduct formation at 1 uM after presence of GSH by LC-MS/MS analysis; format: physicochemical
Procedure, shortened: (§2)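 Compound at 1 μM incubated at 37 °C with 5 mM GSH plus a stable internal standard in 0.1 M potassium phosphate, pH 7.4, 10% acetonitrile. Reaction started by GSH addition. GSH conjugate formation checked at the end of incubation.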

[6] = GSH reactivity in PBS buffer assessed as half life at 1 uM after presence of GSH by LC-MS/MS analysis; format: physicochemical; settings: PBS buffer with GSH; procedure, shortened: as §2
[7] = test system: Proteasome; assay: Irreversible inhibition of proteasome in human HEK293T cells based Ubv-GFP cells assessed as increase Ub-v-GFP accumulation at 20 uM after 4 hrs by Western blot analysis
Procedure, shortened: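 Ub-v-GFP reporter cells (HEK293T-based, stably expressing this short-lived proteasome substrate) seeded at 3 × 10⁵ per well on poly-D-lysine, grown overnight, then exposed to MG132 for 4 h at 37 °C. Whole-cell extracts in Laemmli buffer were run on SDS-PAGE and immunoblotted for Ub-v-GFP, with anti-p97 as loading control.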

[8] = test system: Proteasome; assay: Irreversible inhibition of proteasome in human HEK293T cells based Ubv-GFP cells assessed as increase Ub-v-GFP accumulation at 20 uM incubated for 1 hr followed by culturing in drug-free medium for additional 3 hrs by Western blot analysis
[9] = test system: Proteasome; assay: Inhibition of proteasome in human HEK293T cells based Ubv-GFP cells assessed as increase Ub-v-GFP accumulation at 20 uM after 4 hrs by Western blot analysis
[10] = test system: Proteasome; assay: Irreversible inhibition of proteasome in human A373 cells co-expressing US11 and HA-tagged MCH class 1 heavy chain H2A assessed as MHC class 1 heavy chain degradation at 20 uM incubated for 1 hr followed by further incubation in drug-free medium in presence of cycloheximide by Western blot analysis
[11] = test system: Proteasome; assay: Inhibition of proteasome in human HEK293T cells stably expressing YFP delSS TCRalpha assessed as reduction in deltaSS TCRalpha-YFP degradation at 10 uM MG132 incubated overnight by Western blot analysis
[12] = target: T1, Transitional endoplasmic reticulum ATPase; assay: Reversible inhibition of His-tagged p97 (unknown origin) using PNP as substrate assessed as activity recovered at 3200 nM after 2 hrs by dialysis relative to control; design: scale not given: the % may be the effect or the level left
Target sequence in this assay (P55072 2-806 limits assumed): as above

[13] = test system: Transitional endoplasmic reticulum ATPase (Homo sapiens), P55072 [UNDEFINED MUTATION]; assay: Reversible inhibition of His-tagged p97 C552A mutant (unknown origin) using PNP as substrate assessed as activity recovered at 3200 nM after 2 hrs by dialysis relative to control; design: scale not given: the % may be the effect or the level left
Chain of Transitional endoplasmic reticulum ATPase (Homo sapiens), P55072 [UNDEFINED MUTATION] (P55072 whole entry, looked up, stated change not applied): as the sequence (P55072 whole entry) above

[14] = target: T1, Transitional endoplasmic reticulum ATPase; assay: Inhibition of p97 in human A373 cells co-expressing US11 and HA-tagged MCH class 1 heavy chain H2A assessed as MHC class 1 heavy chain accumulation at 2 uM after 1 hr by Western blot analysis; format: cell-based
Target sequence in this assay (P55072 2-806 limits assumed): as the sequence (P55072 2-806 limits assumed) above

[15] = target: T1, Transitional endoplasmic reticulum ATPase; assay: Noncompetitive inhibition of p97 (unknown origin) using increasing concentration of ATP preincubated for 10 mins followed by ATP addition and measured after 2 hrs by UV-based two-step endpoint assay
Target sequence in this assay (P55072 2-806 limits assumed): as above

[16] = target: T1, Transitional endoplasmic reticulum ATPase; assay: Irreversible inhibition of p97 in human A373 cells co-expressing US11 and HA-tagged MCH class 1 heavy chain H2A assessed as MHC class 1 heavy chain degradation at 2 uM incubated for 1 hr followed by further incubation in drug-free medium in presence of cycloheximide by Western blot analysis
Target sequence in this assay (P55072 2-806 limits assumed): as above

[17] = target: T1, Transitional endoplasmic reticulum ATPase; assay: Irreversible inhibition of His-tagged p97 (unknown origin) using PNP as substrate assessed as activity recovered at 780 nM after 2 hrs by dialysis relative to control; design: scale not given: the % may be the effect or the level left
[18] = test system: Transitional endoplasmic reticulum ATPase (Homo sapiens), P55072 [UNDEFINED MUTATION]; assay: Irreversible inhibition of His-tagged p97 C552A mutant (unknown origin) using PNP as substrate assessed as activity recovered at 780 nM after 2 hrs by dialysis relative to control; design: scale not given: the % may be the effect or the level left
[19] = species: Homo sapiens; assay: Irreversible inhibition of His-tagged p97 delta N mutant (unknown origin) using PNP as substrate assessed as activity recovered at 780 nM after 2 hrs by dialysis relative to control; design: scale not given: the % may be the effect or the level left
[20] = target: T1, Transitional endoplasmic reticulum ATPase; assay: Irreversible inhibition of p97 ATPase activity in human HEK293T cells based Ubv-GFP cells assessed as increase Ub-v-GFP accumulation at 2 uM incubated for 1 hr followed by culturing in drug-free medium for additional 3 hrs by Western blot analysis; format: cell-based; procedure, shortened: as §1
[21] = test system: Proteasome; assay: Inhibition of proteasome in human HEK293T cells stably expressing YFP delSS TCRalpha assessed as reduction in deltaSS TCRalpha-YFP degradation at 2 uM MG132 incubated overnight by Western blot analysis
[22] = target: T1, Transitional endoplasmic reticulum ATPase; assay: Reversible inhibition of p97 in human A373 cells co-expressing US11 and HA-tagged MCH class 1 heavy chain H2A assessed as half life for MHC class 1 heavy chain degradation at 2 uM incubated for 1 hr followed by further incubation in drug-free medium in presence of cycloheximide by Western blot analysis; format: cell-based
Procedure, shortened: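 They were then moved to inhibitor-free medium containing cycloheximide (50 μg/mL) and sampled at set time points. Lysates were immunoblotted for heavy chain turnover.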

For `CCC#CC(=O)Nc1cccc2c1cc(C)n2-c1nc2c(c(NCc3ccccc3)n1)CCCC2`, which inhibition [1] is on record?
The inhibition was “Active”.

And the EC50 [2]?
Its EC50 is 0.463 µM.

What about the Ki [3] of the same molecule?
The Ki was 0.043 µM.

For `CC#CCNC(=O)c1cccc2c1cc(C)n2-c1nc2c(c(NCc3ccccc3)n1)COCC2`, which inhibition [1] is on record?
Its inhibition is “Active”.

What about the inhibition [4] of the same molecule?
The inhibition was “Active”.

And the EC50 [2]?
The EC50 was 0.524 µM.

And the Activity [5]?
The Activity was “Not Active”.

What about the half-life at 1 µM [6] of the same molecule?
The half-life at 1 µM was over 24 h.

And the Ki [3]?
The Ki was 0.0424 µM.

Which inhibition [7] does the source give for `CCC[C@@H](C=O)NC(=O)[C@H](CC(C)C)NC(=O)[C@H](CC(C)C)NC(=O)OCc1ccccc1` (Cbz-Leu-Leu-[Nva]-aldehyde) here?
Its inhibition is “Active”.

What about the inhibition [8] of the same molecule?
Its inhibition is “Active”.

With `Cc1cc2c(C(=O)NCCC#N)cccc2n1-c1nc2c(c(NCc3ccccc3)n1)CCCC2` as the molecule, how does the inhibition [1] read?
Its inhibition is “Active”.

What about the EC50 [2] of the same molecule?
The EC50 was 0.517 µM.

What about the Ki [3] of the same molecule?
Its Ki is 0.0241 µM.

For `CCCNC(=O)c1cccc2c1cc(C)n2-c1nc2c(c(NCc3ccccc3)n1)CCCC2`, which EC50 [2] is on record?
The EC50 was 0.608 µM.

And the Ki [3]?
Its Ki is 0.0408 µM.

Which EC50 [2] does the source give for `C#CC(=O)Nc1cccc2c1cc(C)n2-c1nc2c(c(NCc3ccccc3)n1)CCCC2` here?
Its EC50 is 0.131 µM.

And the Ki [3]?
The Ki was 0.0379 µM.

With `C#CCNC(=O)c1cccc2c1cc(C)n2-c1nc2c(c(NCc3ccccc3)n1)COCC2` as the molecule, how does the inhibition [1] read?
The inhibition was “Active”.

What about the inhibition [4] of the same molecule?
Its inhibition is “Active”.

And the EC50 [2]?
The EC50 was 1.08 µM.

What about the Ki [3] of the same molecule?
Its Ki is 0.0186 µM.

With `CC#CC(=O)Nc1cccc2c1cc(C)n2-c1nc2c(c(NCc3ccccc3)n1)COCC2` as the molecule, how does the EC50 [2] read?
Its EC50 is 0.6 µM.

What about the Ki [3] of the same molecule?
Its Ki is 0.0323 µM.

Which inhibition [1] does the source give for `CCC(=O)Nc1cccc2c1cc(C)n2-c1nc2c(c(NCc3ccccc3)n1)CCCC2` here?
Its inhibition is “Active”.

What about the EC50 [2] of the same molecule?
Its EC50 is 1.01 µM.

And the Ki [3]?
The Ki was 0.0208 µM.

With `CC(C)C[C@@H](C=O)NC(=O)[C@H](CC(C)C)NC(=O)[C@H](CC(C)C)NC(=O)OCc1ccccc1` (Cbz-Leu-Leu-Leu-aldehyde) as the molecule, how does the inhibition [9] read?
Its inhibition is “Active”.

And the inhibition [10]?
The inhibition was “Active”.

And the inhibition [11]?
Its inhibition is “Active”.

What does the source list for `CC#CCNC(=O)c1cccc2c1cc(C)n2-c1nc2c(c(NCc3ccccc3)n1)CCCC2`?
inhibition [1]: Active; inhibition [4]: Active; EC50 [2]: 0.723 µM; Activity [5]: Not Active; half-life at 1 µM [6]: > 24 h; Ki [3]: 0.0373 µM

Which inhibition [1] does the source give for `Cc1cc2c(C(=O)NCC#N)cccc2n1-c1nc2c(c(NCc3ccccc3)n1)CCCC2` here?
The inhibition was “Active”.

And the EC50 [2]?
Its EC50 is 0.468 µM.

What about the Ki [3] of the same molecule?
Its Ki is 0.0281 µM.

Which EC50 [2] does the source give for `C#CC(=O)Nc1cccc2c1cc(C)n2-c1nc2c(c(NCc3ccccc3)n1)COCC2` here?
Its EC50 is 0.0787 µM.

And the Ki [3]?
The Ki was 0.0328 µM.

Which results are given for `COc1cccc2c(NCc3ccccc3)nc(-n3c(N)nc4ccccc43)nc12`?
Activity [12]: 82%; Activity [13]: 100%

With `C#CCNC(=O)c1cccc2c1cc(C)n2-c1nc2c(c(NCc3ccccc3)n1)CCCC2` as the molecule, how does the inhibition [1] read?
The inhibition was “Active”.

What about the inhibition [4] of the same molecule?
Its inhibition is “Active”.

What about the EC50 [2] of the same molecule?
Its EC50 is 0.47 µM.

What about the Ki [3] of the same molecule?
Its Ki is 0.0306 µM.

With `CCCC#CC(=O)Nc1cccc2c1cc(C)n2-c1nc2c(c(NCc3ccccc3)n1)CCCC2` as the molecule, how does the inhibition [1] read?
The inhibition was “Active”.

What about the EC50 [2] of the same molecule?
Its EC50 is 1.57 µM.

What about the Ki [3] of the same molecule?
Its Ki is 0.0269 µM.

What does the source list for `CC#CC(=O)Nc1cccc2c1cc(C)n2-c1nc2c(c(NCc3ccccc3)n1)CCCC2`?
inhibition [14]: Active; inhibition [15]: Active; inhibition [1]: Active; inhibition [16]: Active; Activity [17]: 3%; inhibition [4]: Active; EC50 [2]: 0.436 µM; Activity [18]: 6%; Activity [19]: 0%; inhibition [20]: Active; inhibition [21]: inactive; Ki [3]: 0.0332 µM

Which inhibition [1] does the source give for `Cc1cc2c(C(N)=O)cccc2n1-c1nc2c(c(NCc3ccccc3)n1)CCCC2` here?
Its inhibition is “Active”.

What about the EC50 [2] of the same molecule?
Its EC50 is 0.128 µM.

And the Ki [3]?
The Ki was 0.0286 µM.

Which inhibition [1] does the source give for `C#CCCNC(=O)c1cccc2c1cc(C)n2-c1nc2c(c(NCc3ccccc3)n1)CCCC2` here?
Its inhibition is “Active”.

What about the EC50 [2] of the same molecule?
Its EC50 is 1.41 µM.

And the Ki [3]?
Its Ki is 0.0245 µM.

Which results are given for `C=CC(=O)Nc1cccc2c1cc(C)n2-c1nc2c(c(NCc3ccccc3)n1)COCC2`?
EC50 [2]: 0.88 µM; Ki [3]: 0.0266 µM

What does the source list for `Cc1cc(OCc2nnc(SC3CCCC3)n2-c2cccnc2)ccc1-c1ccc(S(C)(=O)=O)cc1`?
inhibition [14]: Active; T1/2 [22]: < 1 h; inhibition [21]: inactive
